Measured values published in ChEMBL document CHEMBL4270659, “Discovery and anti-inflammatory evaluation of benzothiazepinones (BTZs) as novel non-ATP competitive inhibitors of glycogen synthase kinase-3β (GSK-3β)” (Bioorg Med Chem, 2018).
Blank lines part the entries; values can stand above or below the compound they belong to. Active and inactive are the calls of the source. The calls are words filed in the database; no cut-off is given here.

Tests used:
[1] = biological target: T1, Glycogen synthase kinase-3 beta (Homo sapiens, UniProt P49841); test: Inhibition of human recombinant N-terminal His6-tagged human GSK-3beta expressed in Baculovirus infected SF9 cells using prephosphorylated-GS2 polypeptide as substrate after 30 mins by kinase-Glo reagent based luminescence assay
Procedure, shortened: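 GSK-3β was incubated with ATP and GS-2 substrate with or without compound. ATP remaining after the kinase reaction was quantified by Kinase-Glo luminescence. IC50 is the mean of triplicate experiments.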
Target sequence in this assay (P49841 whole entry): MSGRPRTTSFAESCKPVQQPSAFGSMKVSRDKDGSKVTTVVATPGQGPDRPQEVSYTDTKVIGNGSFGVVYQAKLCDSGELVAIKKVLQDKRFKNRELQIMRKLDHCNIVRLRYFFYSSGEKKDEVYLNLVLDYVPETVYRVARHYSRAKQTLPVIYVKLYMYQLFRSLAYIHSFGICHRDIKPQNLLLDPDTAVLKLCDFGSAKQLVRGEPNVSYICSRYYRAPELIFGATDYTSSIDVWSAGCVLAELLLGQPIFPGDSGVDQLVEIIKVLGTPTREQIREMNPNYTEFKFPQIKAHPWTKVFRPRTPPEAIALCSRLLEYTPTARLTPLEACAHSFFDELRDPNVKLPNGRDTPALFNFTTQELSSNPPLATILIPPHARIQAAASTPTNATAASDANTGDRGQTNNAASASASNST

[2] = biological target: Mast/stem cell growth factor receptor Kit (Homo sapiens) (UniProt P10721); test: Inhibition of human c-KIT at 100 uM
Procedure, shortened: (§1)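 Kinase selectivity panel run at 100 μM inhibitor. Activity is reported as % inhibition, the mean of two independent experiments.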

[3] = biological target: T1, Glycogen synthase kinase-3 beta; test: Non-ATP competitive inhibition of recombinant N-terminal His6-tagged human GSK-3beta expressed in Baculovirus infected SF9 cells at 20 to 30 uM using prephosphorylated-GS2 polypeptide as substrate after 30 mins by kinase-Glo reagent based luminescence assay
Procedure, shortened: (§2)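 Kinetic analysis used the same Kinase-Glo GSK-3β assay. Inhibitor was tested at fixed concentrations while one substrate (ATP or GS-2) was held constant and the other varied, and the data were plotted as double-reciprocal plots.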
Target sequence in this assay (P49841 whole entry, looked up): as the sequence (P49841 whole entry) above

[4] = biological target: Platelet-derived growth factor receptor beta (Homo sapiens) (UniProt P09619); test: Inhibition of human PDGFRbeta at 100 uM; procedure, shortened: as §1
[5] = biological target: Protein kinase C alpha type (Homo sapiens) (UniProt P17252); test: Inhibition of human PKCalpha at 100 uM; procedure, shortened: as §1
[6] = biological target: Fibroblast growth factor receptor 1 (Homo sapiens) (UniProt P11362); test: Inhibition of human FGFR1 at 100 uM; procedure, shortened: as §1
[7] = biological target: Cyclin-dependent kinase 1 (Homo sapiens) (UniProt P06493); test: Inhibition of human CDK1 at 100 uM; procedure, shortened: as §1
[8] = biological target: Casein kinase 2 (Homo sapiens) (UniProt P67870+P68400+P19784+Q8NEV1); test: Inhibition of human CK2 at 100 uM; type: protein assay; procedure, shortened: as §1
Homo sapiens = organism: Homo sapiens; test: Inhibition of human PKA at 100 uM; procedure, shortened: as §1
[9] = biological target: Vascular endothelial growth factor receptor 1 (Homo sapiens) (UniProt P17948); test: Inhibition of human Flt1 at 100 uM; procedure, shortened: as §1
[10] = biological target: Vascular endothelial growth factor receptor 2 (Homo sapiens) (UniProt P35968); test: Inhibition of human KDR at 100 uM; procedure, shortened: as §1
[11] = biological target: Proto-oncogene tyrosine-protein kinase receptor Ret (Homo sapiens) (UniProt P07949); test: Inhibition of human RET at 100 uM
Mus musculus [12] = test: Anti-inflammatory activity in C57BL/6 mouse lung injury model assessed reduction in lung tissue damage at 80 uM, ip administered 12 hrs prior to LPS challenge and measured after 24 hrs by Hematoxylin and eosin staining-based light microscopic analysis; type: functional; set-up: scale not given: the % may be the effect or the level left
Procedure, shortened: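 C57BL/6 mice received compound (80 μM) or PBS ip, followed 12 h later by LPS (10 mg/kg ip). At 24 h after LPS, lungs were fixed, embedded, sectioned and H&E stained. Hemorrhage, edema, interstitial inflammatory cell infiltration, hyaline membrane and atelectasis were each graded 0–4 to give an injury score. Mean ± SEM, n = 5 mice.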

Mus musculus [13] = test: Anti-inflammatory activity in C57BL/6 mouse lung injury model assessed as inhibition of IL-1beta mRNA expression level at 80 uM, ip administered 12 hrs prior to LPS challenge and measured after 24 hrs by qRT-PCR analysis; type: functional
Mus musculus [14] = test: Anti-inflammatory activity in C57BL/6 mouse lung injury model assessed as inhibition of IL-6 mRNA expression level at 80 uM, ip administered 12 hrs prior to LPS challenge and measured after 24 hrs by qRT-PCR analysis; type: functional
Mus musculus [15] = test: In vivo inhibition of GSK-3beta in C57BL/6 mouse lung injury model assessed as upregulation of SIRT1 expression in lung at 80 uM, ip administered 12 hrs prior to LPS challenge and measured after 24 hrs by Western blot analysis relative to control; type: functional
Procedure, shortened: (§3)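 Mice were pretreated ip with compound (80 μM) or PBS, and LPS (10 mg/kg ip) was given 12 h later. Lungs were collected 24 h post-LPS, and p-GSK-3β and SIRT1 were detected by Western blot. Values are means ± SE of 4 independent experiments.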

[16] = biological target: Proto-oncogene tyrosine-protein kinase Src (Homo sapiens) (UniProt P12931); conditions: at 100 µM
[17] = biological target: Tyrosine-protein kinase ABL1 (Homo sapiens) (UniProt P00519); conditions: at 100 µM
[18] = biological target: T1, Glycogen synthase kinase-3 beta; test: Non-ATP competitive inhibition of recombinant N-terminal His6-tagged human GSK-3beta expressed in Baculovirus infected SF9 cells at 15 to 25 uM using prephosphorylated-GS2 polypeptide as substrate after 30 mins by kinase-Glo reagent based luminescence assay; procedure, shortened: as §2
Target sequence in this assay (P49841 whole entry, looked up): as the sequence (P49841 whole entry) above

[19] = biological target: Platelet-derived growth factor receptor alpha (Homo sapiens) (UniProt P16234); test: Inhibition of human PDGFRalpha at 100 uM; procedure, shortened: as §1
[20] = biological target: Receptor tyrosine-protein kinase erbB-4 (Homo sapiens) (UniProt Q15303); test: Inhibition of human ErbB4 at 100 uM; procedure, shortened: as §1
Mus musculus [21] = test: In vivo inhibition of GSK-3beta in C57BL/6 mouse lung injury model assessed as upregulation of LPS-induced phosphorylation at Ser9 residue in lung at 80 uM, ip administered 12 hrs prior to LPS challenge and measured after 24 hrs by Western blot analysis relative to control; type: functional; procedure, shortened: as §3

Chain of Cyclin-dependent kinase 1 (Homo sapiens) (P06493 whole entry, looked up): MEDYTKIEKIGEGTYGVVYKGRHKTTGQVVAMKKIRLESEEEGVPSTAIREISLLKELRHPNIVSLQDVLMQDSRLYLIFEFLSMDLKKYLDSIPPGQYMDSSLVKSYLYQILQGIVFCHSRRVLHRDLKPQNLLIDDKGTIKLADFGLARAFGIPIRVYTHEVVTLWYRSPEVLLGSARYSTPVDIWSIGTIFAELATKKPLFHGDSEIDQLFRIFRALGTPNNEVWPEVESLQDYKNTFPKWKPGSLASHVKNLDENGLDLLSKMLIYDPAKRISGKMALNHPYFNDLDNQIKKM
Chain of Mast/stem cell growth factor receptor Kit (Homo sapiens) (P10721 whole entry): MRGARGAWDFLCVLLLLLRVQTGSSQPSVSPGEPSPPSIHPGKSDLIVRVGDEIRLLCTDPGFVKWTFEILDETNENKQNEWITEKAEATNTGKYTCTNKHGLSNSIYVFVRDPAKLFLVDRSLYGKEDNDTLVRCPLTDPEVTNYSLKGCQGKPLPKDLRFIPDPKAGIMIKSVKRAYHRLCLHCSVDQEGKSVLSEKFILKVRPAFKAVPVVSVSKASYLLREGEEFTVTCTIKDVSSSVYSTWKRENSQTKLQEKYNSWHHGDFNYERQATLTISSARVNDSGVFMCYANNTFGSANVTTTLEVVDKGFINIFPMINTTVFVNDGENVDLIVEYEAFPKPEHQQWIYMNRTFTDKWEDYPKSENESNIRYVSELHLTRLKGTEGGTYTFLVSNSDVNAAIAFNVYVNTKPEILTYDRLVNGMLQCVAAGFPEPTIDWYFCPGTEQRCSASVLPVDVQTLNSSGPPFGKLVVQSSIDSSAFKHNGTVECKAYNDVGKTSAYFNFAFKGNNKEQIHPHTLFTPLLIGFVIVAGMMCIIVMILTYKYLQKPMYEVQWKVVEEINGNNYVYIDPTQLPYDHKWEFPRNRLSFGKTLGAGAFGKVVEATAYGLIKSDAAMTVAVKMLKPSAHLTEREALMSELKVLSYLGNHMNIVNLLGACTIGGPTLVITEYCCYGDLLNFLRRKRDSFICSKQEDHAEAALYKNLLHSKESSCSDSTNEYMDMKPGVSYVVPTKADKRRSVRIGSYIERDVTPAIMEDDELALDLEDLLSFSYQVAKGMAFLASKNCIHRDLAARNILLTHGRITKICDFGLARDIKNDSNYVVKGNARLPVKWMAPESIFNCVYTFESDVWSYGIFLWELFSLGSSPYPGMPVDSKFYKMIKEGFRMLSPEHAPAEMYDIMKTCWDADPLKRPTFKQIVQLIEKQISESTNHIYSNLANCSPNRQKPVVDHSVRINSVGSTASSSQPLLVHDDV
Chain of Platelet-derived growth factor receptor beta (Homo sapiens) (P09619 whole entry): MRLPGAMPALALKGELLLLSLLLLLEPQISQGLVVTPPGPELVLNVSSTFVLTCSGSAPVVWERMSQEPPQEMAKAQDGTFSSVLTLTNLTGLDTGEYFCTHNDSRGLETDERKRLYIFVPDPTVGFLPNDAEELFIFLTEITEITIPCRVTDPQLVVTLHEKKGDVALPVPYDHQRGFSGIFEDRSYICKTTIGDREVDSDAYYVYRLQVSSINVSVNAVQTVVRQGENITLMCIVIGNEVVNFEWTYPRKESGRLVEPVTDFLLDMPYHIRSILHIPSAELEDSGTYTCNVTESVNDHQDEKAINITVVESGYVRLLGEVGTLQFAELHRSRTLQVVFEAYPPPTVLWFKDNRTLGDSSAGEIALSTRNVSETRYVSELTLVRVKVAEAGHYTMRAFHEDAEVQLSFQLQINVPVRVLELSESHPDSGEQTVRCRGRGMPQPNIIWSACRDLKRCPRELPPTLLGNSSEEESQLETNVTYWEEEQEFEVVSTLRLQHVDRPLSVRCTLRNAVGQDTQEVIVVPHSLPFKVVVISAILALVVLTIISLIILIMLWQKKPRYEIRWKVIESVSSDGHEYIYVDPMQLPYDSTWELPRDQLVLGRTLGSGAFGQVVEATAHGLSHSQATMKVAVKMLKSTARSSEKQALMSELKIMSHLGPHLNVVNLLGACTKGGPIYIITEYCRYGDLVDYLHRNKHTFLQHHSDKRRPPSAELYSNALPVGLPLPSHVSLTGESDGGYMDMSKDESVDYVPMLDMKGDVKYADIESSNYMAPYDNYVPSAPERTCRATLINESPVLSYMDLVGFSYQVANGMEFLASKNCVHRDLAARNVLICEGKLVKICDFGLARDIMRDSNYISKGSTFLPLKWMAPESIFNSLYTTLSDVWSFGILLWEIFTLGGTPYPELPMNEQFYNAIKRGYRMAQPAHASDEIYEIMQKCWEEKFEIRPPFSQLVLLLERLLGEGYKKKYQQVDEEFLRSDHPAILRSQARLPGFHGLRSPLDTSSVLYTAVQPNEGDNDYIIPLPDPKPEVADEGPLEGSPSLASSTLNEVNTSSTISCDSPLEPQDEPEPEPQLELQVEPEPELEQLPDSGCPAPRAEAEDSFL
Chain of Vascular endothelial growth factor receptor 1 (Homo sapiens) (P17948 whole entry): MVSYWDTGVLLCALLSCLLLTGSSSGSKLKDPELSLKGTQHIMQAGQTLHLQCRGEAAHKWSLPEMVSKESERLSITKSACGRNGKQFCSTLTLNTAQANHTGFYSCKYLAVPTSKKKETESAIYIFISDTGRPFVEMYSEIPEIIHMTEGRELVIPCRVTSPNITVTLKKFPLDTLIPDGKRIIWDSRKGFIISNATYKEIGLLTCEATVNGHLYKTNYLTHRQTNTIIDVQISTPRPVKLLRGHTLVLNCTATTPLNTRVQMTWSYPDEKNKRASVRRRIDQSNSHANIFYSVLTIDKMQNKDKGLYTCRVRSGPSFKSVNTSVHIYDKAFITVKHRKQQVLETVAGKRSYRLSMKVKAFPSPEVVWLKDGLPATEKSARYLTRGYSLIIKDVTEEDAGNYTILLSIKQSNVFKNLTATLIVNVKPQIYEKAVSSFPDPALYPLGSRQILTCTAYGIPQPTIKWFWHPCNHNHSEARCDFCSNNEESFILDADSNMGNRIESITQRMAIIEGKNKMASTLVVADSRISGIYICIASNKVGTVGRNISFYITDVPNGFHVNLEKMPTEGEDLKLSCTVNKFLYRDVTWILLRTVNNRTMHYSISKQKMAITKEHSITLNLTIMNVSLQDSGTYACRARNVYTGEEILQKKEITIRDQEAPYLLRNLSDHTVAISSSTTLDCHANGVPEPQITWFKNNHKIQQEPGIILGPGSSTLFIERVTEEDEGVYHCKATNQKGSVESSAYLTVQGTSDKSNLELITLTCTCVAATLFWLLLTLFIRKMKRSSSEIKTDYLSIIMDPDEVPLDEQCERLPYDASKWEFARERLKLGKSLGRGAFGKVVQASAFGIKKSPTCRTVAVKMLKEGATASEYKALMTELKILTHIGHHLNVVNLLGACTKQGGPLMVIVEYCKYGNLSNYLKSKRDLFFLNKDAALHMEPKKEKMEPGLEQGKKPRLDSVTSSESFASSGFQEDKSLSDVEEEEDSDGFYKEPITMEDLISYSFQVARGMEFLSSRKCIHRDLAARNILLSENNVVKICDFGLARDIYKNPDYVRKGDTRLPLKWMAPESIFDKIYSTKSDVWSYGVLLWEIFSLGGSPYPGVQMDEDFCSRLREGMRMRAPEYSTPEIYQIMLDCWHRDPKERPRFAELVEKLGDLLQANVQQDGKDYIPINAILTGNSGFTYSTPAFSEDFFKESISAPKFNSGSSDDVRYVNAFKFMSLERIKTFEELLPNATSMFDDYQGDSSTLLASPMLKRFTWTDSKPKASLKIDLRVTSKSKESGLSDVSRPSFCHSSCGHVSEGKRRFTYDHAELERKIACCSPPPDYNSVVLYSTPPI
Chain of Proto-oncogene tyrosine-protein kinase Src (Homo sapiens) (P12931 2-536 limits assumed): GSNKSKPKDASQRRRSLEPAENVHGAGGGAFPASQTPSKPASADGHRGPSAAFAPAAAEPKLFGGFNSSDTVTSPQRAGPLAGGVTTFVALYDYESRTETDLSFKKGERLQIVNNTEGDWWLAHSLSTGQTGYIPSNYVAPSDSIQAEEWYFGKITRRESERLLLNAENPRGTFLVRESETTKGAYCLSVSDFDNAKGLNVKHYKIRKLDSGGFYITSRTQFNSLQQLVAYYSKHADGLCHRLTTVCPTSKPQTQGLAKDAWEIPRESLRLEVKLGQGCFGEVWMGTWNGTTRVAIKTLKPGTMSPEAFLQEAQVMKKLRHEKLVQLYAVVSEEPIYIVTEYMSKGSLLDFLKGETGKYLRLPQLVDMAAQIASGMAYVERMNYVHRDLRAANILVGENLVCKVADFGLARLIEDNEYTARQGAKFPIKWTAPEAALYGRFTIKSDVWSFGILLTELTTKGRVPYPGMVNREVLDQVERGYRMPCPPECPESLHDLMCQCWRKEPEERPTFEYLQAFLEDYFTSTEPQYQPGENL

SMILES: O=C(NCc1ccc(F)cc1)c1ccc(C2CC(=O)N(Cc3ccccc3[N+](=O)[O-])c3ccccc3S2)cc1 (stereo unspecified)
IC50 [1]: 18 µM

SMILES: CCN(CC)C(=O)c1ccc(C2CC(=O)N(Cc3ccccc3[N+](=O)[O-])c3ccccc3S2)cc1 (stereo unspecified)
IC50 [1]: 90 µM

SMILES: O=C(NCc1ccco1)c1ccc(C2CC(=O)N(Cc3ccccc3[N+](=O)[O-])c3ccccc3S2)cc1 (stereo unspecified)
IC50 [1]: 27 µM

SMILES: O=C(NCc1cccc(F)c1)c1ccc(C2CC(=O)N(Cc3ccccc3[N+](=O)[O-])c3ccccc3S2)cc1 (stereo unspecified)
IC50 [1]: 19 µM

SMILES: COC(=O)c1ccc(C2CC(=O)N(Cc3ccccc3[N+](=O)[O-])c3ccccc3S2)cc1 (stereo unspecified)
IC50 [1]: 35 µM

SMILES: N#Cc1ccc(C2CC(=O)N(Cc3ccccc3[N+](=O)[O-])c3ccccc3S2)cc1 (stereo unspecified)
IC50 [1]: 45 µM

SMILES: CCN(CC)CCNC(=O)c1c(C)[nH]c(/C=C2\C(=O)Nc3ccc(F)cc32)c1C
inhibition [2]: 49.4%

SMILES: CN1CCN(C(=O)c2ccc(C3CC(=O)N(Cc4ccccc4[N+](=O)[O-])c4ccccc4S3)cc2)CC1 (stereo unspecified)
IC50 [1]: > 100 µM

SMILES: O=C(NC1CCCCC1)c1ccc(C2CC(=O)N(Cc3ccccc3[N+](=O)[O-])c3ccccc3S2)cc1 (stereo unspecified)
IC50 [1]: 32 µM

SMILES: COc1ccc(CNC(=O)c2ccc(C3CC(=O)N(Cc4ccccc4[N+](=O)[O-])c4ccccc4S3)cc2)cc1 (stereo unspecified)
IC50 [1]: 27 µM

SMILES: O=C1CC(c2ccc(C(=O)NCc3cccc(Cl)c3)cc2)Sc2ccccc2N1 (stereo unspecified)
IC50 [1]: 25 µM
inhibition [3]: Active
inhibition [4]: 41.2%
inhibition [5]: 2%
inhibition [6]: 5.4%
inhibition [7]: 22%
inhibition [8]: -6%
inhibition (Homo sapiens): -7%
inhibition [9]: 8.9%
inhibition [10]: 8.7%
inhibition [11]: 18.5%
Activity (Mus musculus [12]): 49%
inhibition (INH) (Mus musculus [13]): 28.84%
inhibition (INH) (Mus musculus [14]): 24.35%
fold change (FC) (Mus musculus [15]): 1.34
inhibition [16]: 0%
inhibition [17]: 46.6%

SMILES: O=C1CC(c2ccc(-c3ccccc3)cc2)Sc2ccccc2N1Cc1ccccc1[N+](=O)[O-] (stereo unspecified)
IC50 [1]: 51 µM

SMILES: Cc1ccc(CNC(=O)c2ccc(C3CC(=O)N(Cc4ccccc4[N+](=O)[O-])c4ccccc4S3)cc2)cc1 (stereo unspecified)
IC50 [1]: 18 µM

Further lines, with some results ahead:

IC50 [1]: 25 µM
SMILES: O=C(NCc1ccc(Br)cc1)c1ccc(C2CC(=O)N(Cc3ccccc3[N+](=O)[O-])c3ccccc3S2)cc1 (stereo unspecified)

IC50 [1]: 33 µM
SMILES: O=C(NCc1ccc(Cl)cc1)c1ccc(C2CC(=O)N(Cc3ccccc3[N+](=O)[O-])c3ccccc3S2)cc1 (stereo unspecified)

IC50 [1]: > 100 µM
SMILES: O=C(NC1CC1)c1ccc(C2CC(=O)N(Cc3ccccc3[N+](=O)[O-])c3ccccc3S2)cc1 (stereo unspecified)

IC50 [1]: 17 µM
SMILES: CS(=O)(=O)Nc1ccccc1CN1C(=O)CC(c2ccc(C(=O)NCc3cccc(Cl)c3)cc2)Sc2ccccc21 (stereo unspecified)

IC50 [1]: 49 µM
SMILES: O=C(c1ccc(C2CC(=O)N(Cc3ccccc3[N+](=O)[O-])c3ccccc3S2)cc1)N1CCCCC1 (stereo unspecified)

IC50 [1]: 20 µM
SMILES: O=C(NCc1ccccc1F)c1ccc(C2CC(=O)N(Cc3ccccc3[N+](=O)[O-])c3ccccc3S2)cc1 (stereo unspecified)

IC50 [1]: 75 µM
SMILES: O=C(NCc1ccccn1)c1ccc(C2CC(=O)N(Cc3ccccc3[N+](=O)[O-])c3ccccc3S2)cc1 (stereo unspecified)

IC50 [1]: 35 µM
SMILES: O=C(Nc1ccccn1)c1ccc(C2CC(=O)N(Cc3ccccc3[N+](=O)[O-])c3ccccc3S2)cc1 (stereo unspecified)

IC50 [1]: 20 µM
SMILES: Cc1ccc(C2CC(=O)N(Cc3ccccc3[N+](=O)[O-])c3ccccc3S2)cc1 (stereo unspecified)

IC50 [1]: 21 µM
SMILES: O=C(NCCc1ccccc1)c1ccc(C2CC(=O)N(Cc3ccccc3[N+](=O)[O-])c3ccccc3S2)cc1 (stereo unspecified)

IC50 [1]: 18 µM
SMILES: CS(=O)(=O)c1cccc(N2C(=O)CC(c3ccc(C(=O)NCc4cccc(Cl)c4)cc3)Sc3ccccc32)c1 (stereo unspecified)

IC50 [1]: 66 µM
SMILES: COC(=O)c1cccc(C2CC(=O)N(Cc3ccccc3[N+](=O)[O-])c3ccccc3S2)c1 (stereo unspecified)

IC50 [1]: 35 µM
SMILES: O=C(NCc1cccc(Cl)c1)c1ccc(C2CC(=O)N(Cc3ccccc3[N+](=O)[O-])c3ccccc3S2)cc1 (stereo unspecified)

IC50 [1]: 48 µM
SMILES: CC(C)(C)NC(=O)c1ccc(C2CC(=O)N(Cc3ccccc3[N+](=O)[O-])c3ccccc3S2)cc1 (stereo unspecified)

IC50 [1]: 28 µM
inhibition [18]: Active
inhibition [19]: 7.2%
inhibition [4]: 5.5%
inhibition [5]: 12%
inhibition [6]: 13.5%
inhibition [7]: 16%
inhibition [2]: 28%
inhibition [8]: 20%
inhibition (Homo sapiens): 0%
inhibition [9]: 6.8%
inhibition [20]: 12.2%
inhibition [11]: 68%
inhibition [16]: 7.2%
inhibition [17]: 0%
SMILES: O=C(NCc1ccccc1)c1ccc(C2CC(=O)N(Cc3ccccc3[N+](=O)[O-])c3ccccc3S2)cc1 (stereo unspecified)
Activity (Mus musculus [12]): 65%
inhibition (INH) (Mus musculus [13]): 43.18%
inhibition (INH) (Mus musculus [14]): 38.16%
fold change (FC) (Mus musculus [21]): 1.42
fold change (FC) (Mus musculus [15]): 1.93

IC50 [1]: 80 µM
SMILES: COC(=O)c1ccccc1C1CC(=O)N(Cc2ccccc2[N+](=O)[O-])c2ccccc2S1 (stereo unspecified)

IC50 [1]: 100 µM
SMILES: NC(=O)c1ccccc1CN1C(=O)CC(c2ccc(C(=O)NCc3ccccc3)cc2)Sc2ccccc21 (stereo unspecified)

IC50 [1]: 22 µM
SMILES: CCCCNC(=O)c1ccc(C2CC(=O)N(Cc3ccccc3[N+](=O)[O-])c3ccccc3S2)cc1 (stereo unspecified)
